Compound activity deposited in PubChem by several laboratories.
Cav3 T inh: human Cav3.2 channel inhibition, primary screen; AID 449739; O95180; Cav3.2-expressing cells, Fluo-4 calcium fluorescence FDSS; hits give low values; B-score at 10 µM; 100,000 tested, 4% active;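 active means single-dose well whose peak fluorescence ratio is a statistical outlier from its plate by either plate-standardised score or position-corrected B-score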
Target sequence (O95180 whole entry, looked up): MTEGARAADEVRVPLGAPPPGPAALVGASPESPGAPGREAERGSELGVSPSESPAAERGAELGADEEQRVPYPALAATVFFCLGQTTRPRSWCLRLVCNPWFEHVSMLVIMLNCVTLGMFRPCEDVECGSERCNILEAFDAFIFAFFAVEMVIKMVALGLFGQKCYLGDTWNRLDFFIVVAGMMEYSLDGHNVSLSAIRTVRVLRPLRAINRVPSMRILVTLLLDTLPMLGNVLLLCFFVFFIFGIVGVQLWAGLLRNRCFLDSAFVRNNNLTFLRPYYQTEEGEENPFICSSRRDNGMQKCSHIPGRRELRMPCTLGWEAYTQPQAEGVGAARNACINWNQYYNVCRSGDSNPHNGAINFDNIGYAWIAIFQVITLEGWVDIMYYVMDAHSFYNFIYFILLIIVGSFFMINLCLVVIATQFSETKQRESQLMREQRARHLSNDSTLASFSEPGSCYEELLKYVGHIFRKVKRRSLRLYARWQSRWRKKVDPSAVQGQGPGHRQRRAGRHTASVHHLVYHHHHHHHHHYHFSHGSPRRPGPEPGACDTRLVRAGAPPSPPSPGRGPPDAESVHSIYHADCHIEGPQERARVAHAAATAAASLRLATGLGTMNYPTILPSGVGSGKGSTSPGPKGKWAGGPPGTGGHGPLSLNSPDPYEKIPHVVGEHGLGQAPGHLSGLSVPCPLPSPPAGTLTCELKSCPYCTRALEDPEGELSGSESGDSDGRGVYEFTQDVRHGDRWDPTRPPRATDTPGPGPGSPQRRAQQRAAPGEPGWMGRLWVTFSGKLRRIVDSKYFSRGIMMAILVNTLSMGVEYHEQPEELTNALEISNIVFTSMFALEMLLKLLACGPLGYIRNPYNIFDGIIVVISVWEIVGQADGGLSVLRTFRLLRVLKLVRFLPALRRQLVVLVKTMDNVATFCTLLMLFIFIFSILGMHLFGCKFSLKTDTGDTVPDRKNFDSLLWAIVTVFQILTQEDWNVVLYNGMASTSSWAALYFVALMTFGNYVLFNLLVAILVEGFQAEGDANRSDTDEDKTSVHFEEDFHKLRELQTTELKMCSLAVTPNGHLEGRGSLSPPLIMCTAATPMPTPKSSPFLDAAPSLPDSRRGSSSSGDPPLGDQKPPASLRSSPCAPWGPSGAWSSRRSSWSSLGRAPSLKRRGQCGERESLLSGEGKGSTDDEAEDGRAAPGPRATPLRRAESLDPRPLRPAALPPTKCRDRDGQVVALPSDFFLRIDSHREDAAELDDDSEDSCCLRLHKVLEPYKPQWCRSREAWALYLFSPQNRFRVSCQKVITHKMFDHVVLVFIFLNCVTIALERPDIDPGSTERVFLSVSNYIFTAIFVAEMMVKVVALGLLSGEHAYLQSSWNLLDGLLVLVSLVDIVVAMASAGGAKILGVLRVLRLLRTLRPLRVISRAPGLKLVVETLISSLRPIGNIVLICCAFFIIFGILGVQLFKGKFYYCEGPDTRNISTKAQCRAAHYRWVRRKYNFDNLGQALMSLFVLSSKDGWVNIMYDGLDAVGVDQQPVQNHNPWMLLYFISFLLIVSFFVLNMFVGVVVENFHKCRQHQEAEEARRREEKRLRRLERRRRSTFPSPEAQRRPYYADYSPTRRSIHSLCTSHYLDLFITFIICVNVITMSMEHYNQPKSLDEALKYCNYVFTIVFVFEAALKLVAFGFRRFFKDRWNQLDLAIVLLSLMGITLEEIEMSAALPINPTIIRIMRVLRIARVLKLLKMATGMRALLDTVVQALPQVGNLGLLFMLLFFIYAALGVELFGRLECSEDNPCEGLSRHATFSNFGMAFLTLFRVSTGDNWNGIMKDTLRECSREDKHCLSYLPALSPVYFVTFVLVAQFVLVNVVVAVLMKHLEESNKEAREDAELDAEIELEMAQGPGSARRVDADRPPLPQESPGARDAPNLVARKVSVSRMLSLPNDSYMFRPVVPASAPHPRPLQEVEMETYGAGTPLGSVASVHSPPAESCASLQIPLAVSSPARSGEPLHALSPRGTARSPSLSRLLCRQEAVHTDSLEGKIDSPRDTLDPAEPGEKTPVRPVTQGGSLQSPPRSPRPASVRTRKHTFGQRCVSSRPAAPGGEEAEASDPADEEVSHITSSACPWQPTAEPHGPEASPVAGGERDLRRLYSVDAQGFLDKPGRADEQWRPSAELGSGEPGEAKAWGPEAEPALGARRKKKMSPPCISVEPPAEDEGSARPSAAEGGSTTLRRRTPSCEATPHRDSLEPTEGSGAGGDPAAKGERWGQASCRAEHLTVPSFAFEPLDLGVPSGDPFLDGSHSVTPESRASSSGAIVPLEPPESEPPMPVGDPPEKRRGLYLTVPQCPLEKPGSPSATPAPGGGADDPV
Measles CPE: protection of cells from measles virus | Measles virus-infected cells, CPE protection, absorbance | protection (pct of control), % at 4 µM | 140,000 tested, 1.5% active; in the data active means protection mostly above about 24%, no sharp cut-off; inactive means mostly below about 26%
Phagocytosis inh: blocks phagocytosis by macrophages | J774A.1 macrophage IgG-bead phagocytosis, imaging | inhibition, % at 5 µM | 110,000 tested, 0.07% active | AID 1029;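 active means inhibition above the mean of the plate negative controls plus 5 SD, cut at about 13% in these data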;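 further: phagocytic index as fraction of beads internalized from green versus red external bead signal; plate controls were DMSO negative control for no effect and cytochalasin-D positive control for full effect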
DAT uptake mod: human DAT dopamine uptake with cocaine, either direction; B-score at 10 µM; LLC-PK1 hDAT cells, [14C]-dopamine uptake with cocaine IC80; actives deviate in either direction; 110,000 tested, 1.3% active; Q01959;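 active means Z score or B-score, a plate-position-corrected score, falls beyond the plate's 99.7% confidence bounds, in either direction; inactive means both scores lie inside the 99.7% bounds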;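 further: scored against the spread of the other compound wells on the same plate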
HIV Rev-RRE inh: disrupts HIV-1 Rev binding to RRE RNA; P05866; Rev peptide-RRE RNA binding, FRET; inhibition, % at 8 µM; 97,000 tested, 0.79% active; AID 704;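 active means inhibition above the screen-wide mean plus 3 SD, cut at about 35% in these data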;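 further: 0% = median DMSO wells and 100% = median Neomycin B control wells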
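System: Cy5-labelled duplex RRE RNA binding fluorescein-labelled HIV Rev peptide; Signal: fluorescein-to-Cy5 FRET, 480 nm excitation; Also added: labelled Rev peptide; Compound: one concentration, 8 µM nominal; Buffer or medium: HEPES pH 7.5 salt buffer with EDTA; Read-out: % inhibition of FRET ratio versus controls; Schedule: 5 min preincubation and 15 min binding, 25 °C.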
PTK2B oligo ant: antagonists of human Pyk2 oligomerization | z-score (the deposit names both 25 µM and 10 µM) | AID 1347419 | Q293 cells, Pyk2 FERM NanoBiT luminescence; hits give low values | Q14289 | 99,000 tested, 0.83% active;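 active means Z-score of -3 or lower, scaled per plate to the spread of control and sample wells; inactive means z-score above -3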;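 further: negative z-score means lost luminescence so less FERM oligomerization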
Numbers without * were called inactive; . = no result given. Most compounds without a hit are left out; they make up all but 5.9% or so of the library.

SMILES	Cav3 T inh	Measles CPE	Phagocytosis inh	DAT uptake mod	HIV Rev-RRE inh	PTK2B oligo ant
COc1ccccc1OCC(=O)N(Cc1nc(-c2ccc(Cl)cc2)no1)C(C)C	-5*	4	0	-1.4	4	.
O=c1c2ccccc2nc(-c2ccccc2)n1CCCN1CCOCC1	-0.003	25*	1	0.052	7	1.4
COc1ccc(-n2c(Cc3cccn3C)nnc2SCC(=O)NCc2ccco2)cc1	-0.74	15	0	-0.24	.	.
O=C(Nc1ccc(S(=O)(=O)Nc2ccccc2)cc1)C1COc2ccccc2O1 (configuration not stated)	-3.8*	25	.	0.92	19	0.02
Cc1ccc(NS(=O)(=O)c2cc(-c3n[nH]c(=O)c4ccccc34)ccc2C)cc1	.	2	0	.	.	.
CCC(C(=O)O/N=C(\N)c1ccccc1)c1ccccc1 (configuration not stated)	-3.6*	2	-2	0.24	9	0.05
Cc1ccc(CNc2cc(-c3nn4c(C)nnc4s3)ccc2C)s1	-2.1	7	-2	-0.52	2	-0.32
Cc1ccc(F)cc1NCC(=O)Nc1ccc(Br)cc1	.	31	-9	.	.	.
Cc1ccc(C#CC[N+]2(CC#Cc3ccc(C)cc3)CCCCC2)cc1	.	15	1	.	.	.
CCn1c(SCC(=O)Nc2ccccc2OC)nnc1-c1cnccn1	1.2	4	-2	-0.27	1	1.3
Cc1cc(C(F)F)nn1CC(=O)NCc1ccccc1F	0.42	10	.	-0.71	9	-0.01
CC(=O)n1cc([C@H]2C=C(C(=O)N3CCN(Cc4ccc5c(c4)OCO5)CC3)O[C@@H](OCCCCO)C2)c2ccccc21	-0.4	.	.	2.5*	.	.
CCN(C(=O)CN1CCN(S(=O)(=O)c2cc(Cl)ccc2Cl)CC1)c1c(N)n(Cc2ccccc2)c(=O)[nH]c1=O	.	30*	-5	.	.	.
Cc1cc(-c2cc(C(=O)Nc3ccccc3)on2)nc(NCC2CC2)n1	0.06	.	.	0.66	.	.
COCCNc1nc(SCc2ccccc2)nc2sc3c(c12)CCC3	-4.5*	4	.	0.27	1	-0.44
Cc1ccc(C(=O)C(OC(=O)CN2C(=O)c3ccccc3C2=O)c2ccccc2)cc1C (configuration not stated)	-5.1*	4	.	-0.48	12	-0.59
O=C(c1cc(-c2ccco2)on1)N1CCc2ccccc2C1	0.88	69*	-1	0.13	5	2.5
COc1ccc(-c2nc3n(n2)C(c2ccccc2)C2=C(CCCC2=O)N3)cc1OC (configuration not stated)	0.54	1	-2	1	3	-1.6
Cc1c(C(=O)COC(C)(C)C)[nH]c2ccccc12	.	36	0	0.3	4	-0.08
Cc1ccc2c3c([nH]c2c1C)-c1nonc1CC3	-2	43*	.	-1.2	6	-0.02
CC(=O)Nc1sc2c(c1C(c1ccc(F)cc1)N1CCOCC1)CCCC2 (configuration not stated)	-7.1*	4	-2	0.79	5	-1.9
O=C(CN1CCCN(Cc2ccc(F)cc2Cl)C1=O)NCc1ccccc1	0.31	5	-1	2.6*	0	-0.98
CCOc1ccc(CNC(=O)c2ccc(Sc3ccc(C)cc3)c(NC(C)=O)c2)cc1	.	11	-5	.	.	.
CC1Nc2ccccc2C(=O)N1NS(=O)(=O)c1ccccc1 (configuration not stated)	.	8	-6	.	.	.
CNC(=O)COC(=O)/C=C/c1c(C)nn(-c2ccccc2)c1C	.	6	-15	.	.	.
SMILES	Cav3 T inh	Measles CPE	Phagocytosis inh	DAT uptake mod	HIV Rev-RRE inh	PTK2B oligo ant
Cc1ccc(C(C(=O)NC2CCCCC2)N(C(=O)Cc2c[nH]c3ccccc23)c2ccccc2C)o1 (configuration not stated)	.	14	-12	.	.	.
O=C(Cn1cnc2ccccc2c1=O)N(Cc1ccco1)c1ccc(O)cc1	0.41	28	-2	2.3	6	-1.7
O=C(CCCSc1nc2ccccc2[nH]1)NCc1ccc(Cl)cc1	.	15	-1	.	.	.
CC(C)=CCc1c(O)c(CC=C(C)C)c2c(c1O)-c1cc(O)c(O)cc1CC2	-0.44	.	.	2.3	.	.
Cc1cc(C)cc(OCC(=O)Nc2cccc(-c3nnc(-c4ccco4)o3)c2)c1	-2.2	14	-1	0.13	2	-3.9*
CCOC(=O)CSc1nc2ccc(NC(=O)CSc3nnnn3Cc3ccccc3)cc2s1	-0.06	9	.	0.37	7	-0.7
CC(C)(C)C(=O)n1nc(-c2ccccc2)oc1=O	.	5	-5	.	.	.
COc1ccc2occ(NC(C)=O)c2c1	0.27	42*	-3	-1.1	4	0.38
CC(=O)N1c2c(cc(Br)cc2S(=O)(=O)N2CCN(C(=O)c3ccco3)CC2)CC1C (configuration not stated)	0.77	9	.	-0.013	-5	-0.29
N#Cc1nc(Cc2ccccc2)oc1N1CCN(c2ccccc2)CC1	-4.8*	3	1	-0.46	3	-0.66
CCN(C(=O)COc1cc(=O)n(CC)c2ccccc12)c1cc(Cl)ccc1OC	-5.5*	18	0	1.6	3	.
CSc1nc(-c2ccco2)nn1C(=O)c1ccco1	0.18	29	0	-1	.	.
Cc1nnc(SCC(=O)NCCc2ccccc2)[nH]c1=O	.	.	.	.	11	.
O=C(NC1CCCCC1)C(c1cccs1)N(Cc1cccs1)C(=O)c1cccs1 (configuration not stated)	-5.3*	13	.	-0.47	6	-3.9*
O=c1c2cccc3c2c(nn1CN1CCOCC1)-c1ccccc1-3	1.3	59*	1	-0.14	4	-0.63
Cc1ccc(CN(Cc2ccco2)S(=O)(=O)c2ccc(S(=O)(=O)NCC3CCCO3)cc2)cc1 (configuration not stated)	.	43	1	.	.	.
CCOC(=O)c1cc[n+](CC(=O)c2ccc(F)cc2)cc1	.	10	2	.	.	.
S=C(NC1CCCCC1)N(CCc1nc2ccccc2[nH]1)C1CCCC1	-8.3*	3	.	0.06	-6	-1.1
CCC1S/C(=C(\C#N)C(=O)NCc2ccco2)N(c2ccc(Br)cc2)C1=O (configuration not stated)	-5.4*	9	0	0.32	11	-0.03
CCOC(=O)c1c(C)n(C)c2ccc(OCC(O)CN3CCCCCC3)cc12 (configuration not stated)	1.4	5	0	1.5	2	.
O=C(CSc1nnc(Cc2ccccc2)n1Cc1ccco1)NC12CC3CC(CC(C3)C1)C2	-3.2*	15	1	0.41	1	-2.2
CCCCSc1nc(SCC(=O)NCc2ccco2)c2c3c(sc2n1)COC(C)(CC)C3 (configuration not stated)	-5.5*	1	0	0.22	0	-1.1
COc1ccc(S(=O)(=O)n2nc(OC(=O)c3c(-c4ccccc4Cl)noc3C)cc2N)cc1	-5.4*	14	.	-1	5	-0.42
O=C(COC(=O)c1ccc(Sc2ccccc2)c([N+](=O)[O-])c1)NC1CCCc2ccccc21 (configuration not stated)	-1.3	5	5	-0.028	9	1.1
CC(=O)Nc1ccc(S(=O)(=O)N2CCc3ccccc3C2)cc1	-2.6	6	.	-8.8*	2	-0.11
Cc1ccc2[nH]c(C)c(CCNC(=O)C3CCCCC3C(=O)OCC(F)(F)F)c2c1 (configuration not stated)	.	14	-3	.	.	.
COCCOC(=O)c1c(NC(=O)CN2CCCc3ccccc32)sc(C(N)=O)c1C	.	1	-13	.	.	.
CCOC(=O)c1nn(-c2ccc(F)cc2)c(C)c1C(C)=O	0.68	46*	1	0.074	7	1.8
